From ChEMBL document CHEMBL1157359, “Binding of ceftobiprole and comparators to the penicillin-binding proteins of Escherichia coli, Pseudomonas aeruginosa, Staphylococcus aureus, and Streptococcus pneumoniae” (Antimicrob Agents Chemother, 2007)
≈ marks a conversion by molar mass, not a printed value.

Experiments:
[1] = Inhibition of bocillin FL binding to Escherichia coli MC4100 penicillin-binding protein 1a
Method in brief: (§1)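 Isolated E. coli MC4100 PBPs; competition with drug at 10 concentrations, 0.016 μg/ml to 8 μg/ml, then Bocillin FL labeling. Gel bands visualized by imaging. IC50 is the concentration giving 50% inhibition of Bocillin FL binding relative to a no-drug control.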

[2] = Inhibition of bocillin FL binding to Escherichia coli MC4100 penicillin-binding protein 4
Method in brief: (§2)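 Isolated E. coli MC4100 PBPs were competed with 10 drug concentrations from 0.016 μg/ml to 8 μg/ml, then labeled with Bocillin FL. Fluorescent PBP bands were imaged. IC50 is the concentration giving 50% inhibition of Bocillin FL binding to each PBP relative to a no-drug control.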

[3] = Inhibition of bocillin FL binding to Escherichia coli MC4100 penicillin-binding protein 1b; method in brief: as §2
[4] = target: Penicillin-binding protein 3 (Pseudomonas aeruginosa, UniProt Q51504); assay: Inhibition of bocillin FL binding to Pseudomonas aeruginosa PAO1 penicillin-binding protein 3
Method in brief: (§3)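 Isolated P. aeruginosa PAO1 PBPs; drug added at 10 concentrations, 0.06 μg/ml to 32 μg/ml, before Bocillin FL labeling. Labeled PBPs imaged. IC50 is the drug level cutting Bocillin FL binding by 50% versus a no-drug sample.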

[5] = target: T1, Penicillin-binding protein 2 (Pseudomonas aeruginosa, UniProt Q9X6V3); assay: Inhibition of bocillin FL binding to Pseudomonas aeruginosa PAO1 penicillin-binding protein 2; method in brief: as §3
T1 sequence (Q9X6V3 whole entry): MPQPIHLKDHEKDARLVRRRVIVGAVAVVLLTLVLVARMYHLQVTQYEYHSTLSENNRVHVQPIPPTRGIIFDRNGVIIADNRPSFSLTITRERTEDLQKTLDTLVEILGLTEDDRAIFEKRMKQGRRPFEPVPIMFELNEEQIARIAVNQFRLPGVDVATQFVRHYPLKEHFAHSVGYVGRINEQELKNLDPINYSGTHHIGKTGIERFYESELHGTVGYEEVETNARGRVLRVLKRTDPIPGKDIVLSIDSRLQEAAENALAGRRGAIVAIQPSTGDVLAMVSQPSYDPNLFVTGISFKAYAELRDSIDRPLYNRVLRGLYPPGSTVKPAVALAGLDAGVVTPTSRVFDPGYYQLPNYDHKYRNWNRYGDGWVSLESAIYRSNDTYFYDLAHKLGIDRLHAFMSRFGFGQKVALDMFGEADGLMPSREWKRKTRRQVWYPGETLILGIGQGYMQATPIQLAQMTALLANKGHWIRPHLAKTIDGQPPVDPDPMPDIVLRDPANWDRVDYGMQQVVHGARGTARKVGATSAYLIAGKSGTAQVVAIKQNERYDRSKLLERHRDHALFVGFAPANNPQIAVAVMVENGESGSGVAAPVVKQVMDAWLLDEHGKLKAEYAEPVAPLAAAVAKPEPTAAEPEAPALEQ

[6] = Inhibition of bocillin FL binding to Pseudomonas aeruginosa PAO1 penicillin-binding protein 4
Method in brief: (§4)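 P. aeruginosa PAO1 PBPs were isolated and competed with 10 drug concentrations from 0.06 μg/ml to 32 μg/ml before Bocillin FL labeling. Bands were detected by fluorescence imaging. IC50 was taken as 50% inhibition of Bocillin FL binding versus the no-drug sample.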

[7] = Inhibition of bocillin FL binding to Escherichia coli MC4100 penicillin-binding protein 5; method in brief: as §2
[8] = Inhibition of bocillin FL binding to Escherichia coli MC4100 penicillin-binding protein 6; method in brief: as §2
[9] = Inhibition of bocillin FL binding to Pseudomonas aeruginosa PAO1 penicillin-binding protein 1a; method in brief: as §4
[10] = Inhibition of bocillin FL binding to Escherichia coli MC4100 penicillin-binding protein 3; method in brief: as §2
[11] = target: T2, Cell shape peptidoglycan synthetase penicillin-binding protein 2 (Escherichia coli, UniProt Q2TL65); assay: Inhibition of bocillin FL binding to Escherichia coli MC4100 penicillin-binding protein 2; method in brief: as §1
T2 sequence (Q2TL65 whole entry): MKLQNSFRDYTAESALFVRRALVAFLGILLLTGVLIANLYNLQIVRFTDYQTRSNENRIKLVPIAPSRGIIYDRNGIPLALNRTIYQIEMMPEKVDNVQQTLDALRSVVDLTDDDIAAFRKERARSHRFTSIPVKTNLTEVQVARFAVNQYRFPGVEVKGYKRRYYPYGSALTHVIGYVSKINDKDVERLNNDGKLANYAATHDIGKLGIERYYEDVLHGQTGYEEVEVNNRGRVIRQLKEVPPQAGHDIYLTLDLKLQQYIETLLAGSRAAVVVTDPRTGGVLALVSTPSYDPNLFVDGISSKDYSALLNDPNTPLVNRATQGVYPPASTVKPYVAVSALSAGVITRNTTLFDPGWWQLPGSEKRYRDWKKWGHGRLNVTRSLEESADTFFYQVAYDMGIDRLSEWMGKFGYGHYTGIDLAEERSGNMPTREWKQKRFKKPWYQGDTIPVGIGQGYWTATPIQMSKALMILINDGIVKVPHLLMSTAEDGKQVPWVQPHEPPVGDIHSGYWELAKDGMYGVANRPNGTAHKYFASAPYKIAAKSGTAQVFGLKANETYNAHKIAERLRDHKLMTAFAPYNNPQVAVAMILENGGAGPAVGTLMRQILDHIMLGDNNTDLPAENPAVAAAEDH

[12] = Inhibition of bocillin FL binding to Pseudomonas aeruginosa PAO1 penicillin-binding protein 5/6; method in brief: as §3
[13] = target: T3, Penicillin-binding protein 1B (Pseudomonas aeruginosa, UniProt Q9X6W0); assay: Inhibition of bocillin FL binding to Pseudomonas aeruginosa PAO1 penicillin-binding protein 1b; method in brief: as §3
T3 sequence (Q9X6W0 whole entry): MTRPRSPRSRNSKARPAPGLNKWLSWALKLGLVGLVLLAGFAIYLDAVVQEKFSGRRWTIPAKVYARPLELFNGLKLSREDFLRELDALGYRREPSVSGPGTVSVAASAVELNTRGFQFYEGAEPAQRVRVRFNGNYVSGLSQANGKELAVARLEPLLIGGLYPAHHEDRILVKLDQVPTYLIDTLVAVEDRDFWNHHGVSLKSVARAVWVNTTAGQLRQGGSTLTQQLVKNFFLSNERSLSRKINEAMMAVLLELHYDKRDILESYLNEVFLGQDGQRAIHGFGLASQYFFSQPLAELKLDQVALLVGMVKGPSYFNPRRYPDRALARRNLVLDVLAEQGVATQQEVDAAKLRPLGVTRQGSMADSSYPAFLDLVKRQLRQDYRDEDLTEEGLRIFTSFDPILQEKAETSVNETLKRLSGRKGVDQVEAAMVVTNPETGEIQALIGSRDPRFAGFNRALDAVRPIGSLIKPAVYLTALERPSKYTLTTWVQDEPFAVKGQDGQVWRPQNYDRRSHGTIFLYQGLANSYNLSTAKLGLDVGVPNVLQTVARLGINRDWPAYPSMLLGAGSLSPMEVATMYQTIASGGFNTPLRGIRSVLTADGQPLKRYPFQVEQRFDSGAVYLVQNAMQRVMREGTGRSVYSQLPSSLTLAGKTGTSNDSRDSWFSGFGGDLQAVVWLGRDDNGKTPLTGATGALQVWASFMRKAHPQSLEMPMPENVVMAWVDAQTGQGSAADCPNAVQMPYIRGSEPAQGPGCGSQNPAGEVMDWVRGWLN

Penicillin-binding protein 3, sequence (Q51504 whole entry): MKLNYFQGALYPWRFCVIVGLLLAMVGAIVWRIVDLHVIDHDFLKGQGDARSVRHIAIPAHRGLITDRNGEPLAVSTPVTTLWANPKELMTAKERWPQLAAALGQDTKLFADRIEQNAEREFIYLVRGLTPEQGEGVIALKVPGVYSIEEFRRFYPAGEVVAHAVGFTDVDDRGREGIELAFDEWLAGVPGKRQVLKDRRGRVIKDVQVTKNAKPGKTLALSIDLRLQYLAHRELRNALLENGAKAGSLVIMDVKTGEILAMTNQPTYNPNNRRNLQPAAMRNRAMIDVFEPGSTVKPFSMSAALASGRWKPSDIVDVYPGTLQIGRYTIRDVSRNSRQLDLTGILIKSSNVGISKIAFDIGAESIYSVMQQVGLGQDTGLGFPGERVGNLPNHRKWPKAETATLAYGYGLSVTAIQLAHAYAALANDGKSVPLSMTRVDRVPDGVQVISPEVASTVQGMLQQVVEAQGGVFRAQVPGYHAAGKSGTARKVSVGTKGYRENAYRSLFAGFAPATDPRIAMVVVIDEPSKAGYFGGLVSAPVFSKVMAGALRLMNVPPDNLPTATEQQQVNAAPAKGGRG

SMILES	IC50 [1] [µg/mL]	IC50 [2] [µg/mL]	IC50 [3] [µg/mL]	IC50 [4] [nM]	IC50 [5] [nM]	IC50 [6] [µg/mL]	IC50 [7] [µg/mL]	IC50 [8] [µg/mL]	IC50 [9] [µg/mL]	IC50 [10] [µg/mL]	IC50 [11] [nM]	IC50 [12] [µg/mL]	IC50 [13] [nM]
C[C@H]1[C@H](NC(=O)/C(=N\OC(C)(C)C(=O)O)c2csc(N)n2)C(=O)N1S(=O)(=O)O (stereo in doubt) [AZTREONAM]	> 8	> 8	> 8	68.9	36700	16 (≈ 36.7 µM)	> 8	> 8	2 (≈ 4.59 µM)	0.03 (≈ 0.0689 µM)	> 18400	> 16	
CO/N=C(\C(=O)N[C@@H]1C(=O)N2C(C(=O)[O-])=C(C[N+]3(C)CCCC3)CS[C@H]12)c1csc(N)n1	2 (≈ 4.16 µM)	> 4	3.7 (≈ 7.7 µM)	208	16600	0.3 (≈ 0.624 µM)	> 4	> 4	0.1 (≈ 0.208 µM)	0.1 (≈ 0.208 µM)	1250	> 32	
C[C@@H](O)[C@H]1C(=O)N2C(C(=O)O)=C(SCCNC=N)C[C@H]12 [IMIPENEM ANHYDROUS]	0.5 (≈ 1.67 µM)	0.01 (≈ 0.0334 µM)	0.5 (≈ 1.67 µM)	334	334	0.01 (≈ 0.0334 µM)	0.5 (≈ 1.67 µM)	0.1 (≈ 0.334 µM)	0.5 (≈ 1.67 µM)	8 (≈ 26.7 µM)	33.4	2 (≈ 6.68 µM)	1670
